Experimental data from ChEMBL document CHEMBL5316280, “Development of N-(1-Adamantyl)benzamides as Novel Anti-Inflammatory Multitarget Agents Acting as Dual Modulators of the Cannabinoid CB2 Receptor and Fatty Acid Amide Hydrolase” (J Med Chem, 2023).
Active and inactive are the calls of the source. The rule behind the calls is not given here.

Tests used:
THP-1 [1] = experiment: Antiinflammatory activity in human THP-1 macrophages assessed as decrease in TNFalpha level incubated for 24 hrs by ELISA based qRT-PCR analysis; format: functional, cell-based
Summary of the method: (§1)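 THP-1 cells were seeded at 1 x 10⁵ cells/ml for 48 h. For macrophages, cells were differentiated with 0.01 µM PMA for 48 h; monocytes received no PMA. Cells were then given 24 h with or without 10 µg/ml LPS, plus ligands alone or with the CB2R inverse agonist JTE907 (10 µM). Cytokines were measured in 5 µL supernatant (from 1 x 10⁴ cells) by ProQuantum immunoassay, read as pg/ml from kit titration curves; n=3.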

THP-1 [2] = experiment: Antiinflammatory activity in human THP-1 macrophages assessed as decrease in IL-6 level incubated for 24 hrs in presence of […] by ELISA based qRT-PCR analysis; format: functional, cell-based; summary of the method: as §1
THP-1 [3] = experiment: Antiinflammatory activity in human THP-1 macrophages assessed as decrease in TNFalpha level incubated for 24 hrs in presence of […] by ELISA based qRT-PCR analysis; format: functional, cell-based; summary of the method: as §1
Cannabinoid receptor 2 [4] = target: T1, Cannabinoid receptor 2 (Homo sapiens, UniProt P34972); experiment: Displacement of [3H]CP55940 from recombinant human CB2 receptor expressed in HEK293 cell membrane incubated for 90 mins by beta scintillation counter method; format: cell membranes
Summary of the method: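 HEK293 membranes stably expressing human CB2 (50 µg protein/well) competed with 0.2 nM [3H]-CP55,940 (final) against test compound at 10⁻¹²–10⁻⁵ M in Tris-HCl 50 mM, EGTA 2.5 mM, MgCl₂ 5 mM, 0.1% fatty-acid-free BSA, pH 7.4; 90 min at 30 °C. Nonspecific binding defined with 10 µM GW405833.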

Cannabinoid receptor 1 = Cannabinoid receptor 1 (Homo sapiens, UniProt P21554); experiment: Agonist activity at human CB1 receptor in CHO cells incubated for 15 mins by plate reader analysis
[5] = Metal chelating activity assessed as Fe2+-compound complex formation incubated for 15 mins by Ferrozine based assay
Summary of the method: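 FeSO₄ (25 µM) in water incubated with or without test compound (100 µM, DMSO) for 15 min at room temperature, 300 µL final. Ferrozine then added (1 mM final), shaken 15 min at room temperature. Absorbance of the ferrozine–Fe(II) magenta complex read at 562 nm; chelation seen as reduced complex formation.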

THP-1 [6] = experiment: Antiinflammatory activity in human THP-1 monocytes assessed as increase in IL-10 level incubated for 24 hrs by ELISA based qRT-PCR analysis; format: functional, cell-based; summary of the method: as §1
Cannabinoid receptor 2 [7] = target: T1, Cannabinoid receptor 2; experiment: Agonist activity at human CB2 receptor overexpressed in CHO-K1 cells assessed as cAMP level incubated for 30 mins by luminescence based assay relative to control; format: functional, cell-based; details: filed as agonist
Summary of the method: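 CHO-K1 cells overexpressing human CB2R were plated at 30 000 cells/well and held overnight at 37 °C, 5% CO2. Test samples were added as dose–response solutions with NKH-477 to stimulate adenylate cyclase, then incubated 30 min at 37 °C. cAMP was detected by luminescence after cell lysis. Values were normalized to NKH-477 alone as 100% response. Three independent experiments were run in triplicate.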

[8] = target: Cannabinoid receptor 2 (Mus musculus) (UniProt P47936); experiment: Agonist activity at mouse CB2 receptor transfected in CHO-K1 cells assessed as beta2-arrestin recruitment incubated for 90 mins by luminescence based assay relative to control; format: functional, cell-based
Summary of the method: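 PathHunter eXpress kit using mouse CB2 receptor in CHO-K1 cells. Cells were seeded 48 h before the assay in kit medium. Compounds in cell plating reagent were incubated 90 min at 37 °C, 5% CO2. Working detection solution was then added for 60 min at room temperature to read β-arrestin recruitment.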

THP-1 [9] = experiment: Antiinflammatory activity in human THP-1 monocytes assessed as decrease in TNFalpha level incubated for 24 hrs by ELISA based qRT-PCR analysis; format: functional, cell-based; summary of the method: as §1
THP-1 [10] = experiment: Antiinflammatory activity in human THP-1 monocytes assessed as increase in IL-4 level incubated for 24 hrs in presence of […] by ELISA based qRT-PCR analysis; format: functional, cell-based; summary of the method: as §1
THP-1 [11] = experiment: Antiinflammatory activity in human THP-1 macrophages assessed as increase in IL-10 level incubated for 24 hrs by ELISA based qRT-PCR analysis; format: functional, cell-based; summary of the method: as §1
THP-1 [12] = experiment: Antiinflammatory activity in human THP-1 macrophages assessed as decrease in IFNgamma level incubated for 24 hrs in presence of […] by ELISA based qRT-PCR analysis; format: functional, cell-based; summary of the method: as §1
THP-1 [13] = experiment: Antiinflammatory activity in human THP-1 monocytes assessed as increase in IL-4 level incubated for 24 hrs by ELISA based qRT-PCR analysis; format: functional, cell-based; summary of the method: as §1
THP-1 [14] = experiment: Antiinflammatory activity in LPS-activated human THP-1 monocytes assessed as decrease in IL-6 level incubated for 24 hrs by ELISA based qRT-PCR analysis; format: functional, cell-based; summary of the method: as §1
THP-1 [15] = experiment: Antiinflammatory activity in LPS-activated human THP-1 macrophages assessed as increase in IL-4 level incubated for 24 hrs by ELISA based qRT-PCR analysis; format: functional, cell-based; summary of the method: as §1
THP-1 [16] = experiment: Antiinflammatory activity in LPS-activated human THP-1 macrophages assessed as increase in IL-10 level incubated for 24 hrs by ELISA based qRT-PCR analysis; format: functional, cell-based; summary of the method: as §1

Chain of Cannabinoid receptor 2 (Mus musculus) (P47936 whole entry): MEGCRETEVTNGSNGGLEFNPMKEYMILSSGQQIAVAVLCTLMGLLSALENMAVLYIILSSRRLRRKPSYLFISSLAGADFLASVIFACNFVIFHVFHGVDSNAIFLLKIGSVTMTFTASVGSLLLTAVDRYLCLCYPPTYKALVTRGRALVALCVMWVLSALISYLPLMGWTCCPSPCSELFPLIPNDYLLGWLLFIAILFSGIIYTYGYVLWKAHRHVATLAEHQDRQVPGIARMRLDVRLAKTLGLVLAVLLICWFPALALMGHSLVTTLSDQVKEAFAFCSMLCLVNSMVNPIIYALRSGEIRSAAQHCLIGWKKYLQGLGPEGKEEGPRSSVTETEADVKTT
Chain of Cannabinoid receptor 1 (P21554 whole entry): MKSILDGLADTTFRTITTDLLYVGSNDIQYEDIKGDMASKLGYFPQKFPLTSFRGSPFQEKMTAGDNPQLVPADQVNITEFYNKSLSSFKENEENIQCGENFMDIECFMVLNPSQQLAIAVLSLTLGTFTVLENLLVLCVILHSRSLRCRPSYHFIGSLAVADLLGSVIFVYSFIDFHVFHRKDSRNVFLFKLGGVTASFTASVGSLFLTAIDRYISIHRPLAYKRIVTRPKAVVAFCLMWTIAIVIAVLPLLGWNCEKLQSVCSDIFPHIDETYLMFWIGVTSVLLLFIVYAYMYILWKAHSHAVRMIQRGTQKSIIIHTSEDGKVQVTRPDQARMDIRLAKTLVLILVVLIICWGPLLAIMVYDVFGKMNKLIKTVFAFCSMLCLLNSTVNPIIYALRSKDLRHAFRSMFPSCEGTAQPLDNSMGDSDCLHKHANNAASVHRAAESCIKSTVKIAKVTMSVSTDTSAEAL
T1 sequence (P34972 whole entry): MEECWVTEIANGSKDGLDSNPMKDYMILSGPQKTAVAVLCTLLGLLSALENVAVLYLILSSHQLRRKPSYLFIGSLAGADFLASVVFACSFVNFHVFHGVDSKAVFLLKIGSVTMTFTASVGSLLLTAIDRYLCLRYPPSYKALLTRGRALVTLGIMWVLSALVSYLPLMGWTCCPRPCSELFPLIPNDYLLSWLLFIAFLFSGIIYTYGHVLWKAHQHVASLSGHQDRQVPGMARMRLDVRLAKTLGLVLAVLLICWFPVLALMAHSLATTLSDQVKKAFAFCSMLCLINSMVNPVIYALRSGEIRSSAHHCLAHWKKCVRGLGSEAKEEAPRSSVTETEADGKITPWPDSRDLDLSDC

Row | SMILES | Activity (THP-1 [1]) | Activity (THP-1 [2]) | Activity (THP-1 [3]) | Ki (Cannabinoid receptor 2 [4]) | EC50 (Cannabinoid receptor 1) | Activity [5] | Activity (THP-1 [6]) | Emax (Cannabinoid receptor 2 [7]) | Emax [8] | Activity (THP-1 [9]) | Activity (THP-1 [10]) | Activity (THP-1 [11]) | Activity (THP-1 [12]) | Activity (THP-1 [13]) | Activity (THP-1 [14]) | Activity (THP-1 [15]) | Activity (THP-1 [16])
1 | CCCCCOc1ccccc1C(=O)NC12CC3CC(CC(C3)C1)C2 | Active | inactive | inactive | 10.8 nM | 106 nM | Active | Active | 95.3% | 34.5% | Active | inactive | Active | inactive | Active | – | – | –
2 | O=C(NC12CC3CC(CC(C3)C1)C2)c1ccccc1OCC1CCCCC1 | Active | inactive | inactive | 20.1 nM | 253 nM | Active | Active | 90.1% | 5.5% | Active | inactive | Active | inactive | Active | inactive | – | –
3 | O=C(NC12CC3CC(CC(C3)C1)C2)c1ccccc1OCc1ccccc1 | Active | inactive | inactive | 14.8 nM | 489 nM | Active | Active | 96.3% | 12.6% | Active | inactive | Active | inactive | Active | – | inactive | inactive
